Source: ChEMBL document CHEMBL3525972, “Characterization of aldehyde oxidase enzyme activity in cryopreserved human hepatocytes” (Drug Metab Dispos, 2012)

Assays:
Aldehyde oxidase [1] = molecular target: T1, Aldehyde oxidase (Homo sapiens, UniProt Q06278); assay: Retention time in cryopreserved human hepatocytes assessed as aldehyde oxidase-mediated metabolite formation treated with 10 uM of carbazeran by LC-MS extracted ion chromatogram analysis; assay type: ADME, cell-based, Hepatocyte
T1 sequence (Q06278 whole entry): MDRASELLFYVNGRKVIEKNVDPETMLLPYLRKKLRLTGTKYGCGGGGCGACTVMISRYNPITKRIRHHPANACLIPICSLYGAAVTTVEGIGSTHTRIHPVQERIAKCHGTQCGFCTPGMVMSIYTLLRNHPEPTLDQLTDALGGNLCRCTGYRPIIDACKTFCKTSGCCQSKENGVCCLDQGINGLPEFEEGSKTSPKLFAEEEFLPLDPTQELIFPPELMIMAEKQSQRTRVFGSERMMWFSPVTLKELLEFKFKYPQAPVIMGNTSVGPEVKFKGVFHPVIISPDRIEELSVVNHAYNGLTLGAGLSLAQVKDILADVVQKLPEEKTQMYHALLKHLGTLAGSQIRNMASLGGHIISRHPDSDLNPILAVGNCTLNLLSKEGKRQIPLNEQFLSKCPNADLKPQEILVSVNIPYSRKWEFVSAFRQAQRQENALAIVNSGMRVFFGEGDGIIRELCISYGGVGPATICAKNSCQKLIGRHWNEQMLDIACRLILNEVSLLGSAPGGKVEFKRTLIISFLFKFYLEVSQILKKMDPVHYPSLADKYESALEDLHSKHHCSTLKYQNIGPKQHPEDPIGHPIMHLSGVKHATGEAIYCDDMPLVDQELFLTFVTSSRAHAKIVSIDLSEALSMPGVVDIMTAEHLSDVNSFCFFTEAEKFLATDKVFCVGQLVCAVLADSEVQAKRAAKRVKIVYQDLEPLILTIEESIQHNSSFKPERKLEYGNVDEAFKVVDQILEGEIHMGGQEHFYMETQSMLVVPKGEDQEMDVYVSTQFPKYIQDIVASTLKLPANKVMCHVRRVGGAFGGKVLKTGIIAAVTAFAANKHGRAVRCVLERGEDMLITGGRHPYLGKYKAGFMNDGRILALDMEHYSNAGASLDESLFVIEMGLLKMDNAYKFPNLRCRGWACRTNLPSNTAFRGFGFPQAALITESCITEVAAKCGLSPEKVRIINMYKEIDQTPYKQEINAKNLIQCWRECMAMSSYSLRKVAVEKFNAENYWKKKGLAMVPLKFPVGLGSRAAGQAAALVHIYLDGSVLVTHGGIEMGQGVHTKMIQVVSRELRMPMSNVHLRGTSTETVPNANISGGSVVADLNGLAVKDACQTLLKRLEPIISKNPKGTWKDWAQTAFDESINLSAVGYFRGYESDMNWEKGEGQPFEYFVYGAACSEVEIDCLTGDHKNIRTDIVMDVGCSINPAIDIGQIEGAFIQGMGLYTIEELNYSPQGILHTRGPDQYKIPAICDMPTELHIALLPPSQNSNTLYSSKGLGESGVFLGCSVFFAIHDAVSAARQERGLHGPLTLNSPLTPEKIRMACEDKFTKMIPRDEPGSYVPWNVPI
In short: (§1)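 Cryopreserved human hepatocytes (lot OOO) were thawed for ~2 min at 37°C, diluted 1/50 in warm recovery medium or WME, spun at 100 x g for 6 min, and resuspended in WME at a final 2.0 x 10^6 cells/mL. They were incubated with 10 µM substrate for 120 min at 37°C. Reactions were stopped with two volumes of cold acetonitrile, then spun, dried under N2 and reconstituted. Read-out was positive-ESI Orbitrap LC-MS extracted ion chromatograms.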

Aldehyde oxidase [2] = molecular target: T1, Aldehyde oxidase; assay: Retention time in cryopreserved human hepatocytes assessed as aldehyde oxidase-mediated metabolite formation treated with 10 uM of O6-benzylguanine by LC-MS extracted ion chromatogram analysis; assay type: ADME, cell-based, Hepatocyte; in short: as §1
Aldehyde oxidase [3] = molecular target: T1, Aldehyde oxidase; assay: Drug level in cryopreserved human hepatocytes assessed as aldehyde oxidase-mediated metabolite formation treated with 10 uM of BIBU1476 by LC-MS extracted ion chromatogram analysis; assay type: ADME, cell-based, Hepatocyte
Aldehyde oxidase [4] = molecular target: T1, Aldehyde oxidase; assay: Drug level in cryopreserved human hepatocytes assessed as aldehyde oxidase-mediated metabolite formation treated with 10 uM of BIBX1382 by LC-MS extracted ion chromatogram analysis; assay type: ADME, cell-based, Hepatocyte; in short: as §1
Aldehyde oxidase [5] = molecular target: T1, Aldehyde oxidase; assay: Drug metabolism in cryopreserved human hepatocytes assessed as aldehyde oxidase-mediated N-(but-1-en-2-yl)-8-(3-chloro-4-fluorophenylamino)-6-oxo-6,7-dihydropyrimido[5,4-d]pyrimidin-2-aminium formation at 10 uM by LC-MS extracted ion chromatogram analysis; assay type: ADME, cell-based, Hepatocyte; in short: as §1
Aldehyde oxidase [6] = molecular target: T1, Aldehyde oxidase; assay: Drug metabolism in cryopreserved human hepatocytes assessed as aldehyde oxidase-mediated 8-(3-chloro-4-fluorophenylamino)-2-imino-6-oxo-2,3,5,6-tetrahydropyrimido[5,4-d]pyrimidin-3-ium formation at 10 uM by LC-MS extracted ion chromatogram analysis; assay type: ADME, cell-based, Hepatocyte; in short: as §1
Aldehyde oxidase [7] = molecular target: T1, Aldehyde oxidase; assay: Drug metabolism in cryopreserved human hepatocytes assessed as aldehyde oxidase-mediated parent compound retention time at 10 uM by LC-MS extracted ion chromatogram analysis; assay type: ADME, cell-based, Hepatocyte
In short: as §1, with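 “cells/mL.” for “cells/mL. They were incubated with 10 µM substrate for 120 min at 37°C.”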

Aldehyde oxidase [8] = molecular target: T1, Aldehyde oxidase; assay: Drug metabolism in cryopreserved human hepatocytes assessed as aldehyde oxidase-mediated 3-(8-(3-chloro-4-fluorophenylamino)-6-oxo-6,7-dihydropyrimido[5,4-d]pyrimidin-2-ylamino)pent-4-en-1-ylium formation at 10 uM by LC-MS extracted ion chromatogram analysis; assay type: ADME, cell-based, Hepatocyte; in short: as §1
Aldehyde oxidase [9] = molecular target: T1, Aldehyde oxidase; assay: Retention time in cryopreserved human hepatocytes assessed as aldehyde oxidase-mediated metabolite formation treated with 10 uM of zaleplon by LC-MS extracted ion chromatogram analysis; assay type: ADME, cell-based, Hepatocyte
In short: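 Cryopreserved human hepatocytes (Lot OOO), thawed at 37°C, spun at 100 x g, resuspended in Williams' Medium E, then incubated at 2.0 x 10^6 cells/mL with 10 µM substrate for 120 min at 37°C. Quenched with two volumes of cold acetonitrile, centrifuged, supernatant dried under N2 and reconstituted in 85:15 water/acetonitrile (0.1% formic acid). Analysed by high-resolution ESI-positive Orbitrap LC-MS using extracted ion chromatograms.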

Aldehyde oxidase [10] = molecular target: T1, Aldehyde oxidase; assay: Retention time in cryopreserved human hepatocytes assessed as aldehyde oxidase-mediated metabolite formation treated with 10 uM of XK-469 by LC-MS extracted ion chromatogram analysis; assay type: ADME, cell-based, Hepatocyte; in short: as §1
clinical = details: human, in vivo
Aldehyde oxidase [11] = molecular target: T1, Aldehyde oxidase; assay: Drug metabolism in cryopreserved human hepatocytes assessed as aldehyde oxidase-mediated metabolite formation at 10 uM by LC-MS extracted ion chromatogram analysis in presence of hydralazine
[12] = Oral bioavailability in human; assay type: ADME, organism-based; details: in vivo
Aldehyde oxidase [13] = molecular target: T1, Aldehyde oxidase; assay: Drug metabolism in cryopreserved human hepatocytes assessed as aldehyde oxidase-mediated N-(but-1-en-2-yl)-8-(3-chloro-4-fluorophenylamino)pyrimido[5,4-d]pyrimidin-2-aminium formation at 10 uM by LC-MS extracted ion chromatogram analysis; assay type: ADME, cell-based, Hepatocyte; in short: as §1
Aldehyde oxidase [14] = molecular target: T1, Aldehyde oxidase; assay: Drug metabolism in cryopreserved human hepatocytes assessed as aldehyde oxidase-mediated 8-(3-chloro-4-fluorophenylamino)-2-imino-2,3-dihydropyrimido[5,4-d]pyrimidin-3-ium formation at 10 uM by LC-MS extracted ion chromatogram analysis; assay type: ADME, cell-based, Hepatocyte; in short: as §1
Aldehyde oxidase [15] = molecular target: T1, Aldehyde oxidase; assay: Drug metabolism in cryopreserved human hepatocytes assessed as aldehyde oxidase-mediated 3-(8-(3-chloro-4-fluorophenylamino)pyrimido[5,4-d]pyrimidin-2-ylamino)pent-4-en-1-ylium formation at 10 uM by LC-MS extracted ion chromatogram analysis; assay type: ADME, cell-based, Hepatocyte; in short: as §1

Work on `CCNC(=O)OC1CCN(c2n[nH]c(=O)c3cc(OC)c(OC)cc23)CC1` yielded a Retention_time (Aldehyde oxidase [1]) of 13.9 min.
For `Nc1nc(OCc2ccccc2)c2[nH]c(O)nc2n1`, the Retention_time (Aldehyde oxidase [2]) was 12.5 min.
In the case of `N=c1nc2c(Nc3ccc(F)c(Cl)c3)nc(=O)[nH]c2c[nH]1`, the Drug metabolism (Aldehyde oxidase [3]) is reported as “metabolite_detected”.
For `C=C(CC)Nc1ncc2nc(=O)[nH]c(Nc3ccc(F)c(Cl)c3)c2n1`, the Drug metabolism (Aldehyde oxidase [3]) was “metabolite_detected”.
With `Nc1ncc2ncnc(Nc3ccc(F)c(Cl)c3)c2n1` the Drug metabolism (Aldehyde oxidase [4]) was “metabolite_detected”.
For `CN1CCC(Nc2ncc3nc(=O)[nH]c(Nc4ccc(F)c(Cl)c4)c3n2)CC1`, the Drug metabolism (Aldehyde oxidase [5]) was “metabolite_detected”, the Drug metabolism (Aldehyde oxidase [6]) was “metabolite_detected” and the Retention time (Aldehyde oxidase [7]) was 10.7 min. The Drug metabolism (Aldehyde oxidase [8]) was “metabolite_detected”.
With `C=C(CC)Nc1ncc2ncnc(Nc3ccc(F)c(Cl)c3)c2n1` the Drug metabolism (Aldehyde oxidase [4]) was “metabolite_detected”.
`CCN(C(C)=O)c1cccc(-c2cc(=O)[nH]c3c(C#N)cnn23)c1` showed a Retention_time (Aldehyde oxidase [9]) of 12.7 min.
`C[C@@H](Oc1ccc(OC2N=c3cc(Cl)ccc3=NC2=O)cc1)C(=O)O` (some centres undefined) gave a Retention_time (Aldehyde oxidase [10]) of 15.7 min.
With `C=CC(CC)Nc1ncc2nc(=O)[nH]c(Nc3ccc(F)c(Cl)c3)c2n1` (centres undefined) the Drug metabolism (Aldehyde oxidase [3]) was “metabolite_detected”.
For `C=CC(CC)Nc1ncc2ncnc(Nc3ccc(F)c(Cl)c3)c2n1` (centres undefined), the Drug metabolism (Aldehyde oxidase [4]) was “metabolite_detected”.
For `Nc1nc(OCc2ccccc2)c2[nH]cnc2n1` [6-O-BENZYLGUANINE], the clearance (clinical) was 15.6 mL/min/kg, the Drug metabolism (Aldehyde oxidase [11]) was “metabolite_not_detected” and the Retention_time (Aldehyde oxidase [7]) was 10.5 min.
Molecule `CCNC(=O)OC1CCN(c2nncc3cc(OC)c(OC)cc23)CC1` [CARBAZERAN] has a bioavailability [12] of under 5%.
For `CN1CCC(Nc2ncc3ncnc(Nc4ccc(F)c(Cl)c4)c3n2)CC1` [FALNIDAMOL], the Drug metabolism (Aldehyde oxidase [13]) was “metabolite_detected”, the clearance (clinical) was 25 mL/min/kg and the Drug metabolism (Aldehyde oxidase [11]) was “metabolite_not_detected”. For the same molecule, the Drug metabolism (Aldehyde oxidase [14]) was “metabolite_detected”, the Retention time (Aldehyde oxidase [7]) was 12.5 min and the Drug metabolism (Aldehyde oxidase [15]) was “metabolite_detected”. For the same molecule, the bioavailability [12] was 2%.
With `C[C@@H](Oc1ccc(Oc2cnc3ccc(Cl)cc3n2)cc1)C(=O)O` [R(+)XK469] the clearance (clinical) was under 1 mL/min/kg and the Retention_time (Aldehyde oxidase [7]) was 17.4 min.
`CCN(C(C)=O)c1cccc(-c2ccnc3c(C#N)cnn23)c1` [ZALEPLON] showed a clearance (clinical) of 15.7 mL/min/kg and a Retention_time (Aldehyde oxidase [7]) of 14.5 min.
